Results: publication PMC9862713 (Bioorganic & Medicinal Chemistry, 2023)
Converted amounts (≈) assume the structure as drawn. “Also recorded” adds a separate entry of the source.

Key:
[1] = Aqueous kinetic solubility in PBS pH 7.4; format: physicochemical; conditions: for solubility kinetic at 24 h: phosphate buffered saline (PBS), pH 7.4, Kinetic solubility Sk
[2] = molecular target: SARS-CoV-2 RdRp (Severe acute respiratory syndrome coronavirus 2, UniProt P0DTD1); assay: RdRp enzymatic assay; format: biochemical
[3] = system: HEK-293; assay: MTT cell viability / cytotoxicity assay; format: cell-based, Human; conditions: 24 and 48 h, concentrations up to 100 µM
Summary of the method: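 HEK-293 cells kept in DMEM with 2 mM L-glutamine, 10% heat-inactivated FBS and 1% pen/strep at 37 °C, 5% CO2. Seeded at 10,000 cells/well; compound or DMSO vehicle (0.5% final) added 24 h later, 24 or 48 h exposure. MTT 0.5 mg/ml final for 2 h at 37 °C, ethanol solubilisation, A570 (ref 650 nm). Eight serial dilutions in triplicate, sigmoidal dose–response fit; mean ± SD, three independent experiments.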

[4] = PBS pH 7.4, 25 °C, 24 h, target 250 µM, 2.5 % DMSO

SMILES | Cytotoxicity on HEK-293 [3] | solubility kinetic at 24 h [1, 4] | other results
O=c1cc(Cc2ccc(O)c(O)c2)oc2cccc(O)c12 [Compound 7] |  |  | Improvement of kinetic solubility ([1]; compared to the hits (luteolin, quercetin)): 3 to 4 fold
O=c1cc(C(CCCC(F)(F)F)c2ccc(O)c(O)c2)oc2cccc(O)c12 (stereo not drawn) [Compound 10] |  |  | IC50 against SARS-CoV-2 RdRp ([2]; enzymatic assay, 37 °C, 60 min, duplicate): no inhibition
CCCCOc1c(-c2ccc(O)c(O)c2)oc2cc(O)cc(O)c2c1=O [Compound 4] | no cytotoxicity effects; also recorded: did not appear to be cytotoxic |  | 
O=C(NCCNC(=S)Nc1ccc(O)c(O)c1)c1cc(=O)c2c(O)cccc2o1 [Compound 17] |  | 1 µM (≈ 0.415 µg/mL) | 
O=c1c(OCCO)c(-c2ccc(O)c(O)c2)oc2cc(O)cc(O)c12 [Compound 5] | no cytotoxicity effects; also recorded: did not appear to be cytotoxic |  | 
CC(c1ccc(O)c(O)c1)c1cc(=O)c2c(O)cccc2o1 (stereo not drawn) [Compound 8] | no cytotoxicity effects; also recorded: did not appear to be cytotoxic |  | 
O=C(OCCc1ccc(O)c(O)c1)c1cc(=O)c2c(O)cccc2o1 [Compound 15] |  |  | Drop of potency (IC50 ratio) ([2]; compared to the rigid ester 14): 22 fold
O=C(Oc1ccc(O)c(O)c1)c1cc(=O)c2c(O)cccc2o1 [Compound 14] |  | 1 µM (≈ 0.314 µg/mL) | Increase of activity (IC50 ratio) ([2]; compared to 12 and 13): about 4 fold
O=c1cc(/C=C/c2ccc(O)c(O)c2)oc2cccc(O)c12 [Compound 12] |  | 1 µM (≈ 0.296 µg/mL) | 
O=c1c(OCCCO)c(-c2ccc(O)c(O)c2)oc2cc(O)cc(O)c12 [Compound 6] | did not appear to be cytotoxic; also recorded: no cytotoxicity |  | Kinetic solubility Sk [1, 4]: 231 µM
